# E-sel inducer = E-selectin induction in HUVECs, primary screen, imaging, HUVEC, immunofluorescence imaging, single point; P16581; activation, % at 7.58 µM; normalized: neutral wells 0, TNF-alpha wells 100; actives 0.37% (n = 260,000);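 active = mean E-selectin-positive cell signal at least 10% of the positive control, reached in at least 60% of replicates, without over 20% cell loss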
# Target sequence (P16581 whole entry, looked up): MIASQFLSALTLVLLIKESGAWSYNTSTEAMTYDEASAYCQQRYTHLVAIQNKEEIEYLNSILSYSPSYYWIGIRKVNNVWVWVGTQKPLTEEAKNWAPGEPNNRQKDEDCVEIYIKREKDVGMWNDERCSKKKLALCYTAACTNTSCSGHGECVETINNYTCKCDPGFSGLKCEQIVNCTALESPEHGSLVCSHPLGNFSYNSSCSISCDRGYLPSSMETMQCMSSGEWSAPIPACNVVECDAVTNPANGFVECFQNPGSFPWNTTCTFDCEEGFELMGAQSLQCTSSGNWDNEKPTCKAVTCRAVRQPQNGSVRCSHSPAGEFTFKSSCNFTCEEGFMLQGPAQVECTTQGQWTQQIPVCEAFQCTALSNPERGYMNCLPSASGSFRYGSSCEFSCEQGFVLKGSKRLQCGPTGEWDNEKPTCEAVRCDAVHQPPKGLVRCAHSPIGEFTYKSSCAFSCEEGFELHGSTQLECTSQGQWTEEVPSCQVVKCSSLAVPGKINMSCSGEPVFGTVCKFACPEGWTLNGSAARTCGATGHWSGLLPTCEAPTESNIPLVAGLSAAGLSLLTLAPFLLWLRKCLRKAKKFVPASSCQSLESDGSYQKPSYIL
#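 Read-out: % PE-positive cells | Test system: HUVEC | Doses: One compound dose added by pin transfer | Buffer or medium: EGM-2 over gelatin coat | Signal: Immunofluorescence imaging | Benchmarks: TNF-alpha, DMSO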
# * hit, by the source's call; ! = a repeat was not active. Shown is part of a subset that was picked to be rich in hits.
SMILES,E-sel inducer
CO[C@H]1CN(C)C(=O)c2cc(NS(=O)(=O)c3ccc(C)cc3)ccc2OC[C@H](C)N(C(=O)NC(C)C)C[C@H]1C,-0.1
CCCNC(=O)C[C@H]1CC[C@@H]2[C@@H](COc3ccc(NC(=O)c4cc(F)cc(F)c4)cc3C(=O)N2C)O1,0.0
CCN1CCN(C(=O)c2nn(C)c3c2CS(=O)(=O)c2ccccc2-3)CC1,0.0
CCN(C[C@@H]1[C@@H](c2ccccc2)[C@H](CO)N1CC1CC1)C(=O)c1cccc(F)c1,0.0
COc1cccc(S(=O)(=O)Nc2ccc3c(c2)[C@@H]2C[C@@H](CC(=O)N[C@@H](C)c4ccccc4)O[C@H](CO)[C@@H]2O3)c1,0.2
O=C(C[C@H]1CC[C@@H]2[C@H](COC[C@H](O)CN2C(=O)Nc2ccc3c(c2)OCO3)O1)N1CCN(c2ccccc2)CC1,0.0
COc1ccc(S(=O)(=O)N(C)C[C@@H]2Oc3c(NC(=O)Nc4c(C)noc4C)cccc3C(=O)N([C@@H](C)CO)C[C@@H]2C)cc1,-6.0
COc1cccc(-c2ccc3c(c2)[C@H]2[C@H](CCN2C(=O)Cc2ccccc2)[C@@H](CO)N3)c1,0.7
CCN(C(=O)COC(=O)/C=C/c1ccco1)C1CCCCC1,110.6*
C[C@@H]1CN([C@@H](C)CO)C(=O)c2cc(NC(=O)c3ccncc3)ccc2O[C@@H]1CN(C)Cc1ccc(Oc2ccccc2)cc1,0.1
C[C@@H]1CN([C@H](C)CO)C(=O)Cc2cc(NC(=O)C3CCCCC3)ccc2O[C@H]1CN(C)Cc1ccc(C(=O)Nc2ccccc2N)cc1,0.1
Cn1nc(C(=O)N2CCN(c3ccccc3F)CC2)c2c1-c1ccccc1S(=O)(=O)C2,-0.1
CCN(CC)C(=O)c1cn(-c2cccc(OC)c2)c(=O)c2ccccc12,67.3*
Cc1ccc(S(=O)(=O)N2CC[C@H]3[C@H](CO)Nc4ccc(Br)cc4[C@H]32)cc1,-0.5
CCN(C(=O)COC(=O)/C=C/c1ccc(F)cc1)C1CCCCC1,0.0
CCOC(=O)c1cnc2c(C)c(Cl)ccc2c1N1CCOCC1,-0.1
CN(CC(=O)Nc1ccc(Br)cc1)Cc1ccccc1,97.4*
CCCCNC(=O)N1c2ccccc2CC1C (configuration not stated),154.8*
CCOC(=O)c1cnc2c(c(C3CC3)nn2C)c1N1CCOCC1,29.0*
C[C@@H]1CCCCO[C@@H](CN(C)C(=O)C2CCCCC2)[C@@H](C)CN([C@H](C)CO)C(=O)c2cc(NC(=O)c3ccncc3)ccc2O1,1.7
CC(C)NC(=O)N(C)C[C@@H]1Oc2ccc(NC(=O)CCN3CCOCC3)cc2C(=O)N([C@@H](C)CO)C[C@H]1C,33.0*
CC(=O)N1[C@@H]2Cn3c(ccc(C4=CCCCC4)c3=O)[C@H]1[C@@H](C(=O)NC1CCC1)[C@@H]2CO,0.1
O=[N+]([O-])c1ccc(N=Nc2c(O)[nH]c3ccc(F)cc23)cc1,4.9
CO[C@@H]1CN(C)C(=O)c2ccc(NC(=O)C3CC3)cc2OC[C@@H](C)N(C(=O)Nc2ccc(C(F)(F)F)cc2)C[C@H]1C,-0.1
C[C@@H]1CCCCO[C@H](CN(C)Cc2ccc(C(=O)O)cc2)[C@@H](C)CN([C@@H](C)CO)C(=O)c2cc(NC(=O)C3CCCCC3)ccc2O1,0.0
SMILES,E-sel inducer
Cc1ccc(S(=O)(=O)N(C)C[C@@H]2Oc3c(NC(=O)Nc4ccccc4)cccc3C(=O)N([C@@H](C)CO)C[C@@H]2C)cc1,0.1
CC(C)NC(=O)N(C)C[C@@H]1Oc2ccc(NC(=O)CCC(F)(F)F)cc2CC(=O)N([C@@H](C)CO)C[C@H]1C,112.8*
COc1ccc(S(=O)(=O)N(C)C[C@H]2Oc3ccc(NC(=O)Nc4ccc5c(c4)OCO5)cc3C(=O)N([C@H](C)CO)C[C@H]2C)cc1,9.6
Nc1ccc2nc(Cc3ccccc3)[nH]c2c1,-0.1
C[C@@H]1CN([C@H](C)CO)C(=O)c2cc(NC(=O)CCN3CCOCC3)ccc2O[C@H]1CN(C)C(=O)Nc1ccccc1,-0.1
CCN(CC)S(=O)(=O)c1ccc(N2CCOCC2)c(NS(=O)(=O)c2ccc(C)cc2)c1,-2.9
COc1cccc(N2CCN(CC(=O)Nc3ccccc3C(=O)NCc3ccccc3)CC2)c1,3.7
C[C@H](CO)N1C[C@H](C)[C@H](CN(C)C(=O)Cc2cccnc2)Oc2ncc(C#CCc3ccccc3)cc2C1=O,0.5
CO[C@H]1CN(C)C(=O)c2ccc(NS(C)(=O)=O)cc2OC[C@H](C)N(C)C[C@@H]1C,-0.1
C[C@H](CO)N1C[C@H](C)[C@H](CN(C)S(C)(=O)=O)Oc2ccc(NC(=O)NC3CCCCC3)cc2CC1=O,-1.7
Cc1ccc(S(=O)(=O)Nc2cc(S(=O)(=O)N3CCCCC3)ccc2N2CCOCC2)cc1,32.2*
COc1ccc(C=O)cc1COc1ccc([N+](=O)[O-])c(C)c1,368.5*
COc1ccc(S(=O)(=O)N(C)C[C@H]2Oc3ccc(NC(=O)Nc4c(C)noc4C)cc3C(=O)N([C@H](C)CO)C[C@@H]2C)cc1,55.0*!
COc1ccc(S(=O)(=O)N(C)C[C@@H]2Oc3cc(C#CC4CC4)ccc3S(=O)(=O)N([C@@H](C)CO)C[C@@H]2C)cc1,0.1

# Source: PubChem BioAssay (Broad Institute)
